# Like-named read-outs stand apart in the source and are kept apart here.
# How the values were obtained:
# [1] = tested on: Jurkat cells (human T-cell leukemia); experiment: In vitro antiproliferative activity; type: cell-based; conditions: 72 h, read-out: IC50 Jurkat
# Procedure, shortened: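 Cells grown in RPMI-1640; 8 × 10^3 cells per well, pre-incubated 18 h at 37 °C, 5% CO2. Medium replaced with fresh medium containing test compound at several concentrations (from 10 mM DMSO stocks; DMSO ≤0.25% final), 72 h at 37 °C.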
# [2] = tested on: BNL 1ME A.7R.1 hepatocellular carcinoma tumors; experiment: In vivo antitumor activity, syngeneic hepatocellular carcinoma model; conditions: Balb/c mice; for tumor growth inhibition vs control (significance): 5 mg/kg intraperitoneally daily
# Procedure, shortened: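 Male Balb/c mice, 8 weeks old, injected subcutaneously in the dorsal region with 10^7 BNL 1ME A.7R.1 cells in 200 μL sterile PBS. At about 100 mm3, mice were randomized into four groups of 5. Tumors measured by caliper daily for 7 days; V = AB2/2.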
# [3] = tested on: panel of seven human cancer cell lines; experiment: Antiproliferative activity over the panel of seven human cancer cell lines; type: cell-based
# Procedure, shortened: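 Jurkat, RS4;11 and HL-60 cells grown in RPMI-1640; MCF-7, A549, HeLa and HT-29 cells in DMEM; both media with 10% FBS plus penicillin/streptomycin. 8 × 10^3 cells/well settled 18 h at 37 °C, 5% CO2, then exposed to graded compound for 72 h. DMSO ≤0.25%. MTT viability read.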
# [4] = tested on: HeLa cells; experiment: Mitochondrial membrane potential; type: cell-based, human; conditions: 24 or 48 h
# Procedure, shortened: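 HeLa cells exposed to compound for 24 or 48 h, then stained with H2-DCFDA for reactive oxygen species. Fluorescence read by flow cytometry. Parallel JC-1 staining assessed mitochondrial membrane potential. Three independent experiments.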
# [5] = tested on: PBL not stimulated with PHA; experiment: Cytotoxicity in noncancer cells, resting PBL; type: cell-based; conditions: Homo sapiens, 72 h, read-out: IC50 PBLresting
# Procedure, shortened: (§1)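 Peripheral blood lymphocytes from healthy donors isolated on a Lymphoprep gradient, washed, held overnight at 1.0 × 10^6 cells/mL in RPMI-1640 with 10% FBS. Nonadherent cells reseeded at 5 × 10^5 cells/mL. PHA-stimulated set received 2.5 μg/mL PHA; resting set had no PHA. Graded compound for 72 h; viability by MTT.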
# [6] = tested on: HUVECs; experiment: HUVEC motility; type: cell-based, human
# Procedure, shortened: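 Primary cord-vein HUVECs (passages 1–6) grown to confluence (1 × 10^5 seeded) on 0.1% collagen type I. Monolayer scratched with a pipet tip, washed with PBS, then exposed to test compound. Wells photographed at intervals (6 and 24 h). Wound width measured in four areas and compared with initial width. Three independent experiments; significance versus untreated control.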
# [7] = tested on: HeLa cells; experiment: Annexin-V/PI apoptosis assay; type: cell-based, human; conditions: 24 or 48 h
# Procedure, shortened: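 HeLa cells exposed to test compound for 24 or 48 h. Cells harvested and double-stained with annexin-V-FITC and PI. Surface phosphatidylserine exposure read by flow cytometry.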
# [8] = tested on: PBL stimulated with PHA; experiment: Cytotoxicity in noncancer cells, PHA-stimulated PBL; type: cell-based; conditions: Homo sapiens, 72 h, read-out: IC50 PBLPHA
# Procedure, shortened: as §1
# [9] = tested on: HeLa cells; experiment: Western blot analysis of caspases and Bcl-2 family proteins; type: cell-based, human; conditions: for Mcl-1 expression: 48 h, 100 and 250 nM
# Procedure, shortened: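 Treated HeLa cells washed in cold PBS and lysed on ice for 30 min. Lysates cleared at 15000g, 4 °C, for 10 min; protein measured by BCA. 10 μg protein resolved on 7.5–15% SDS-PAGE and transferred to PVDF. Membranes blocked in 5% BSA/Tween-PBS overnight at 4 °C. Primary antibodies (e.g., Mcl-1) applied 2 h at room temperature, then peroxidase secondary for 60 min; ECL detection. β-actin reprobe used as loading control.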
# [10] = Body weight during in vivo antitumor treatment; parameters: species or system Balb/c mice; conditions: 3g at the higher dose (10 mg/kg ip)
# [11] = tested on: BL6-B16 murine melanoma tumor blood vessels; experiment: Antivascular activity in vivo, CD31 vessel count in BL6-B16 melanoma; conditions: 30 mg/kg ip, 24 h, C57BL/6 mice, P < 0.05
# Procedure, shortened: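 Six-week-old C57BL/6 mice received 10^5 BL6-B16 melanoma cells in PBS subcutaneously in the dorsolateral flank. At 300 mm3 tumor volume, a single ip dose of 30 mg/kg in DMSO (50 μL) was given. Tumors excised 24 h later, OCT-embedded, frozen, cut into 4–5 μm cryosections. Stained with rat anti-mouse CD31 (1:200) and biotinylated anti-rat secondary. CD31+ vessels counted in 5 fields/section (40× objective); five mice/group.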
# [12] = tested on: chick embryo chorioallantoic membrane (CAM) blood vessels; experiment: CAM assay in fertilized chicken eggs; type: in vivo
# [13] = tested on: Jurkat and HeLa cells; experiment: Flow cytometric analysis of cell cycle distribution; type: cell-based, human; conditions: for lowest concentration giving a rise in G2/M cells: 24 h treatment
# Procedure, shortened: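 5 × 10^5 HeLa or Jurkat cells exposed to graded compound concentrations for 24 h. Cells collected, fixed in ice-cold 70% ethanol, treated with lysis buffer containing RNase A and 0.1% Triton X-100, then stained with propidium iodide. DNA content measured by flow cytometry; phase distribution derived from DNA histograms.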
# [14] = tested on: HUVECs; experiment: Disruption of HUVEC capillary-like tubules on Matrigel; type: cell-based, human; conditions: 1 h or 3 h incubation
# Procedure, shortened: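 HUVECs isolated from umbilical cord veins, kept in M200 with low-serum growth supplement, and used at passages 1–6. Matrigel gelled 30 min at 37 °C, overlaid with 6 × 10^4 cells; tubules allowed to form for 6 h. Compound then added for 1 or 3 h. Five fields/well photographed at 10×. Image analysis quantified tubule length, mesh area/number, % area covered and branch points. Three independent experiments.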
# [15] = read-out: average IC50 over the seven cell lines
# [16] = read-out: IC50 values range in the seven cell lines
structure (smiles),measurement,setting,value
"COc1ccc(/C=C\c2cc(OC)c(OC)c(OC)c2)cc1O [CA-4, combretastatin A-4]",IC50,[1],5 ± 0.6 nM
"COc1ccc(/C=C\c2cc(OC)c(OC)c(OC)c2)cc1OP(=O)([O-])[O-].[Na+].[Na+] [CA-4P, combretastatin A-4 phosphate, reference compound]",tumor growth inhibition vs control (significance),[2],significant relative to the control
"COC(=O)c1oc2ccccc2c1Nc1cc(OC)c(OC)c(OC)c1 [Compound 3a, Methyl 3-[(3,4,5-Trimethoxyphenyl)amino]benzofuran-2-carboxylate]",IC50,[3]; [15],3300 nM
"COC(=O)c1oc2cc(OC)ccc2c1Nc1cc(OC)c(OC)c(OC)c1 [Compound 3g, Methyl 3-(3,4,5-Trimethoxyphenylamino)-6-methoxybenzofuran-2-carboxylate]",ROS production (H2-DCFDA),[4],production of significant amounts of ROS
same,mitochondrial transmembrane potential (JC-1),[4],time- and concentration-dependent increase in the proportion of cells with depolarized mitochondria
same,tumor growth inhibition vs control (significance),[2],did not reach statistical significance
same,reduction in tumor growth compared with vehicle,[2]; 10 mg/kg intraperitoneally daily,44.5%
same,IC50,[5],> 10000 nM
same,concentration with statistically significant arrest of HUVEC motility,[6]; 6 h incubation,25 nM
same,concentration with highly significant arrest of HUVEC motility,"[6]; after 24 h, lowest tested concentration",5 nM
same,HUVEC motility,[6]; scratch wound,very efficient in arresting cell motility
same,apoptosis (annexin-V),[7],accumulation of annexin-V positive cells
same,IC50,[3]; [16],0.3 to 27 nM
same,IC50,[8],> 10000 nM
same,caspase activation (immunoblot),[9],activation of caspase-9 and caspase-3 in a time- and concentration-dependent manner
same,Mcl-1 expression,[9],strongly down-regulated
same,body weight change during treatment,[10],only a small decrease in body weight
same,reduction in number of CD31-positive tumor vessels,[11],about 20%
same,"blood vessel number, compound alone","[12]; 100 pmol/egg, without FGF",did not induce blood vessels to increase in number
same,FGF-induced increase of blood vessels,"[12]; FGF 100 ng/egg, even at 1 pmol/egg",strongly reduced
same,lowest concentration giving a rise in G2/M cells,[13],60 nM
same,effect on preformed HUVEC tubule-like network,[14],clearly disrupted the network of HUVECs
"CCOC(=O)c1oc2cc(OC)ccc2c1Nc1cc(OC)c(OC)c(OC)c1 [Compound 3h, Ethyl 3-(3,4,5-Trimethoxyphenylamino)-6-methoxybenzofuran-2-carboxylate]",ROS production (H2-DCFDA),[4],production of significant amounts of ROS
same,mitochondrial transmembrane potential (JC-1),[4],time- and concentration-dependent increase in the proportion of cells with depolarized mitochondria
same,IC50,[5],> 10000 nM
same,apoptosis (annexin-V),[7],accumulation of annexin-V positive cells
same,IC50,[3]; [16],13 to 100 nM
same,IC50,[3]; [15],34 nM
same,caspase activation (immunoblot),[9],activation of caspase-9 and caspase-3 in a time- and concentration-dependent manner
same,Mcl-1 expression,[9],strongly down-regulated
same,cells arrested in G2/M,"[13]; 24 h, at higher concentrations",more than 70%
same,lowest concentration giving a rise in G2/M cells,[13],60 nM
"COC(=O)c1oc2c(OC)cccc2c1Nc1cc(OC)c(OC)c(OC)c1 [Compound 3i, Methyl 3-(3,4,5-Trimethoxyphenylamino)-7-methoxybenzofuran-2-carboxylate]",IC50,[3]; [15],370 nM
"CCOC(=O)c1oc2c(OC)cccc2c1Nc1cc(OC)c(OC)c(OC)c1 [Compound 3j, Ethyl 3-(3,4,5-Trimethoxyphenylamino)-7-methoxybenzofuran-2-carboxylate]",IC50,[3]; [15],670 nM
